Reference: ChEMBL document CHEMBL1150115, “Bioactive abietane and seco-abietane diterpenoids from Salvia prionitis” (J Nat Prod, 2002)
≈ marks a conversion by molar mass, not a printed value. Calls of active or inactive are those of the source. The rule behind the calls is not given here.

Key:
[1] = biological target: T1, DNA topoisomerase 1 (Mus musculus, UniProt Q04750); assay: Inhibition of topoisomerase 1 extracted from mouse EAC cells assessed as inhibition of Escherichia coli pBR322 relaxation; type: cell-free, Ehrlich
T1 sequence (Q04750 whole entry): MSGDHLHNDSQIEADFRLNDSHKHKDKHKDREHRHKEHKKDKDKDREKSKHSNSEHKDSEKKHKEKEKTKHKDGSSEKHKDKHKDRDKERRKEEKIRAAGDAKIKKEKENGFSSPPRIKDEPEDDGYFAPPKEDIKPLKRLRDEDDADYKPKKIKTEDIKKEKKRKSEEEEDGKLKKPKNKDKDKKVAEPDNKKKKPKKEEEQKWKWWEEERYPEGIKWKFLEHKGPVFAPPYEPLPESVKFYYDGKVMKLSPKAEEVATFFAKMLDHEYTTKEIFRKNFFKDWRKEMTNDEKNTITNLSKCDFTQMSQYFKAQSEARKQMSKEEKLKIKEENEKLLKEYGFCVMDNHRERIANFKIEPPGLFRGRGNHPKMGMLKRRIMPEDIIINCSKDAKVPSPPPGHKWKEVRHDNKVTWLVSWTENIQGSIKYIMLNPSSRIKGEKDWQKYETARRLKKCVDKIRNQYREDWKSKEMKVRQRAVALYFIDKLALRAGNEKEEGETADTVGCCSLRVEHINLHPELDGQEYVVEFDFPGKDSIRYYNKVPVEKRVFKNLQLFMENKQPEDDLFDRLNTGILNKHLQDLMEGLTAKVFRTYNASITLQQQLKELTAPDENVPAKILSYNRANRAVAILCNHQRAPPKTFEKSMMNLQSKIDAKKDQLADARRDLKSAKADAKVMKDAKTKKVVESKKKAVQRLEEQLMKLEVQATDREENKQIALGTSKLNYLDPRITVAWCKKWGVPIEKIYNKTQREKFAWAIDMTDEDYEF

[2] = tested on: HL-60; assay: Cytotoxicity against human HL60 cells after 48 hr by MTT assay; type: functional, cell-based
[3] = tested on: SGC-7901; assay: Cytotoxicity against human SGC7901 cells after 48 hr by MTT assay; type: functional, cell-based
[4] = tested on: MKN-28; assay: Cytotoxicity against human MKN28 cells after 48 hr by MTT assay; type: functional, cell-based
[5] = tested on: Staphylococcus aureus; assay: Antibacterial activity against Staphylococcus aureus after 18 hrs by microdilution assay; type: functional
Outline: (§1)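 Broth microdilution in Mueller-Hinton broth, with cells at a set final CFU/mL density. Compounds dissolved in DMSO. Incubation at 37 °C for 18 h under aerobic conditions. Blank controls received a limited amount of DMSO under the same conditions. Read-out is MIC.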

[6] = tested on: Micrococcus luteus; assay: Antibacterial activity against Micrococcus luteus after 18 hrs by microdilution assay; type: functional; outline: as §1

Row | Compound | Activity [2] | Activity [3] | Activity [4] | also measured
1 | Cc1ccc2c(c1CCCC(C)(C)O)C(=O)C(=O)C(C(C)C)=C2 | – | – | – | IC50 [1]: 800 nM
2 | Cc1ccc2c(c1CCC(=O)C(C)(C)O)C(=O)C(=O)C(C(C)C)=C2 | – | – | – | IC50 ([2]; HL-60, 48 h): 4600 nM; IC50 ([3]; SGC-7901, 48 h): 200 nM; IC50 ([4]; MKN-28, 48 h): 300 nM
3 | CC(C)C1=CC(=O)C([C@@]2(C)CCCC(C)(C)[C@@H]2CC=O)=CC1=O | – | – | – | MIC [5]: 20 µM (≈ 6.33 µg/mL); MIC [6]: 15 µM (≈ 4.75 µg/mL)
4 | C=C(C)C1CCc2c(C)ccc3c2[C@]1(O)C(=O)C(C(C)C)=C3 (some centres not stated) | inactive | inactive | inactive | –
5 | Cc1ccc2cc(C(C)C)c(O)c3c2c1C(=O)OC3=O | inactive | inactive | inactive | –
